YB-1 expr inh: inhibitors of YB-1 gene expression, primary screen, cell-based, fluorescence | AID 434959, 2010 | hit rate 0.37% among 30,000 | delta delta Cp (YB-1 minus CDIP) (concentration not given with the values) | U2OS, qRT-PCR YB-1 vs CDIP delta delta Cp, 16 h; stronger effect = higher value; zero = DMSO, each unit about twofold;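 active means delta delta Cp rounded down to an integer at or above 3, about 3 SD of DMSO wells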;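 further: higher means less YB-1 transcript or more CDIP transcript relative to DMSO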
INS-1E rescue: protection of INS-1E cells from cytokine death, primary screen, ATP luminescence, single point | INS-1E cytokine-induced death, 48 h; normalised: neutral wells 0, positive control 100 | protection from cytokine-induced ATP loss, % at 10 µM | hit rate 0.1% among 20,000;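 active means mean replicate protection from cytokine-induced ATP loss at least 50% and at least 75% of replicates each reaching 50%; inconclusive means meets only one of the two criteria, mean or replicate share; inactive means fails both the mean and replicate share criteria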
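Test system: INS-1E rat cells | Quantity: 8000 cells per well | Medium: Phenol-red-free RPMI with 5% fetal bovine serum | Reagent: Cytokine cocktail of IFN-γ, TNF-α and IL-1β | Doses: One compound concentration, pin transfer | Timing: 48 h co-treatment, 10 min post-lysis read | Technique: Luminescent ATP assay (CellTiter-Glo)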
T cruzi HTS: inhibitors of intracellular Trypanosoma cruzi, primary screen, cell-based, plate reader, single point, set 2 | hit rate 4.9% among 22,000 | intracellular Trypanosoma cruzi in host cells | AID 651903, 2012 | activity score (inhibition), % at 5.01 µM; in the data active means activity score above about 55%; inconclusive means no clear call, values can overlap the other calls;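 further: parasites and compound incubated about four days before reading; 0% = median of neutral control wells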
Numbers without * were called inactive; u = inconclusive; x = no result given. This excerpt belongs to a sample that is enriched for hits.

SMILES	YB-1 expr inh	INS-1E rescue	T cruzi HTS
C[C@@H]1CN([C@@H](C)CO)C(=O)c2cccc(NC(=O)C3CCCCC3)c2O[C@H]1CN(C)Cc1ccc(-c2ccccc2)cc1	-0.07	-39	71*
C[C@@H]1CCCCO[C@@H](CN(C)C(=O)Nc2ccc(F)cc2)[C@@H](C)CN([C@H](C)CO)C(=O)c2cc(NC(=O)Nc3ccccc3)ccc2O1	-0.54	1	6
C[C@@H]1CN([C@H](C)CO)C(=O)c2cccc(NC(=O)Nc3ccc4c(c3)OCO4)c2O[C@@H]1CN(C)Cc1ccc(C(=O)Nc2ccccc2N)cc1	-0.23	11	68*
CC(=O)Oc1ccc2occ(C(=O)CCN(C)C)c2c1	-0.12	x	x
CC1(C)CC(=O)c2c([nH]c(-c3ccccc3)c2-c2ccccc2)C1	0.7	x	x
C[C@H]1CN([C@@H](C)CO)C(=O)Cc2cc(NS(=O)(=O)c3ccccc3)ccc2O[C@H]1CN(C)Cc1ccc(C(F)(F)F)cc1	0.42	-1	48
C[C@H]1CN([C@@H](C)CO)C(=O)Cc2cc(N(C)C)ccc2O[C@H]1CN(C)Cc1ccc(Oc2ccccc2)cc1	0.42	-22	76*
Cc1ccc(S(=O)(=O)Nc2ccc3c(c2)CC(=O)N([C@@H](C)CO)C[C@H](C)[C@@H](CN(C)Cc2ccc(Cl)c(Cl)c2)O3)cc1	0.57	-54	75*
O=C(CCCCCCC(=O)Nc1ccccc1O)N/N=C/c1ccc(O)c2ccccc12	0.63	-1	-3
CC(O)CC(=O)c1cc(O)ccc1O (stereo unspecified)	4.6*	x	x
C[C@H]1CN([C@@H](C)CO)C(=O)c2cccc(NC(=O)Nc3ccc4c(c3)OCO4)c2O[C@H]1CN(C)Cc1ccc(C(F)(F)F)cc1	-0.11	-11	26
C[C@H]1CN([C@@H](C)CO)C(=O)c2cccc(NC(=O)Nc3ccc(C(F)(F)F)cc3)c2O[C@@H]1CN(C)Cc1ccc(C(F)(F)F)cc1	0.028	-109	35
COCCCN1C(=O)[C@@]2(Cc3ccccc31)c1ccccc1C(=O)N(Cc1ccccc1C(F)(F)F)[C@H]2c1ccc(CO)cc1	-0.037	x	x
Cc1cc(-c2ccccn2)n[nH]c1=O	0.14	x	x
O[C@]12CO[C@H](c3ccc4c(c3)OCO4)[C@H]1CO[C@@H]2c1ccc2c(c1)OCO2	-0.091	x	x
CC1(C)CC(=O)C2=C(C1)OC(N)=C(C#N)C21C(=O)N(CO)c2ccccc21 (stereo unspecified)	-0.11	x	x
CC(C)OC(=O)Nc1cc(Cl)cc(Cl)c1	-0.055	x	x
c1ccc(-n2ncc3c(N4CCc5ccccc54)ncnc32)cc1	0.26	x	x
C[C@@H]1CN([C@@H](C)CO)C(=O)c2cccc(NC(=O)c3ccncc3)c2O[C@H]1CN(C)CC1CCCCC1	0.056	-7	76*
C=CCNC(=S)Nn1c(C)nnc1-n1nc(C)cc1C	-0.38	x	x
CC(C)CCNC(=O)Oc1ccccc1	-0.071	x	x
C[C@H]1CN([C@@H](C)CO)C(=O)c2cc(NC(=O)Cc3cn(C)c4ccccc34)ccc2O[C@@H]1CN(C)Cc1ccc(-c2ccccc2)cc1	0.27	-10	75*
CC(=O)Oc1ccc2c(c1)CCC1C2CC[C@@]2(C)C1CC[C@@H]2OC(C)=O (stereo partly specified)	-0.12	x	x
COC(=O)CCCCCCC(=O)N/N=C/c1ccc(OCCO)cc1	0.015	4	-21
C[C@@H]1CN([C@H](C)CO)C(=O)c2cccc(NC(=O)Nc3ccc(C(F)(F)F)cc3)c2O[C@H]1CN(C)C(=O)Nc1ccc(C(F)(F)F)cc1	0.02	-71	75*
SMILES	YB-1 expr inh	INS-1E rescue	T cruzi HTS
C[C@@H]1CN([C@@H](C)CO)C(=O)c2cccc(NC(=O)C3CC3)c2O[C@H]1CN(C)Cc1ccc(C(=O)Nc2ccccc2N)cc1	-0.11	-10	38
N#Cc1sc2nc(-c3ccncc3)ccc2c1N	0.052	x	x
C[C@H](CO)N1C[C@H](C)[C@H](CN(C)Cc2ccc(Oc3ccccc3)cc2)Oc2ccc(NC(=O)CCC(F)(F)F)cc2CC1=O	0.15	-16	22
C[C@@H]1CN([C@@H](C)CO)C(=O)c2cccc(NC(=O)c3nc4ccccc4s3)c2O[C@@H]1CN(C)S(=O)(=O)c1ccccc1	0.36	-40	60*
C[C@H]1CN([C@@H](C)CO)C(=O)c2cccc(NC(=O)c3ccncc3)c2O[C@@H]1CN(C)Cc1ccc2c(c1)OCO2	0.069	-5	78*
COC(=O)C1=CN(C23CC4CC(CC(C4)C2)C3)C=C(C(=O)OC)C1c1cccc(OC)c1	-0.11	x	x
COc1ccc(CN(C)C[C@@H]2Oc3ccc(NC(=O)Nc4cccc5ccccc45)cc3CC(=O)N([C@@H](C)CO)C[C@@H]2C)cc1	0.11	0	28
CC(C)NC(=O)Nc1cccc2c1O[C@@H](CN(C)Cc1ccc(C(=O)Nc3ccccc3N)cc1)[C@@H](C)CN([C@@H](C)CO)C2=O	-0.42	-15	27
C[C@H](CO)N1C[C@H](C)[C@H](CN(C)S(=O)(=O)c2ccccc2)Oc2ccc(NC(=O)Nc3ccc(C(F)(F)F)cc3)cc2CC1=O	0.27	-68	77*
C[C@H](CO)N1C[C@H](C)[C@@H](CN(C)Cc2ccc(Oc3ccccc3)cc2)Oc2c(NC(=O)c3cnccn3)cccc2C1=O	-0.61	-42	u
C[C@@H]1CN([C@H](C)CO)C(=O)Cc2cc(NC(=O)Nc3cccc4ccccc34)ccc2O[C@@H]1CN(C)Cc1ccc(Oc2ccccc2)cc1	0.033	-16	69*
C[C@@H]1CN([C@@H](C)CO)C(=O)c2cc(NC(=O)Nc3cccc4ccccc34)ccc2O[C@@H]1CN(C)Cc1ccc(Oc2ccccc2)cc1	-0.32	-57	57*
COc1cccc(-c2cnc3c(c2)C(=O)N([C@H](C)CO)C[C@H](C)[C@H](CN(C)C)O3)c1	-0.15	x	76*
CC1(C)N=C(NS(=O)(=O)c2cc(C(F)(F)F)cc(C(F)(F)F)c2)N(c2ccccc2)O1	0.17	x	x
C[C@H]1CN([C@@H](C)CO)C(=O)Cc2cc(NS(=O)(=O)c3ccc(Cl)cc3)ccc2O[C@@H]1CN(C)Cc1ccc(Cl)c(Cl)c1	-0.15	4	35
C[C@H]1CN([C@@H](C)CO)C(=O)c2cccc(NC(=O)c3ccncc3)c2O[C@H]1CN(C)Cc1ccc(Oc2ccccc2)cc1	-0.13	-16	82*
O=C(O)CCCCCCC(=O)N/N=C/c1cccc(Br)c1	0.11	14	-5
CCOC(=O)c1ccc(N=C(N)SCc2ccc(Cl)cc2)cc1	-0.38	x	x
CCn1c(=NC(=O)c2ccc(S(=O)(=O)N(C)C)cc2)sc2ccccc21	0.31	x	x
C[C@@H]1CCCCO[C@H](CN(C)C(=O)CCCN(C)C)[C@@H](C)CN([C@H](C)CO)C(=O)c2cc(NC(=O)Nc3ccccc3)ccc2O1	-0.42	9	23

Bioassay records: PubChem BioAssay, Broad Institute
